{
  "source": "paper PMC7658073",
  "about": "(Clinical Pharmacokinetics, 2020)",
  "key": {"[1]": {"test": "Phase I DDI study with sildenafil", "assay_type": "in vivo, human"}, "OATP1B3": {"target": "T1, OATP1B3 (Homo sapiens, UniProt Q9NPD5)", "T1 sequence (Q9NPD5 1-702)": "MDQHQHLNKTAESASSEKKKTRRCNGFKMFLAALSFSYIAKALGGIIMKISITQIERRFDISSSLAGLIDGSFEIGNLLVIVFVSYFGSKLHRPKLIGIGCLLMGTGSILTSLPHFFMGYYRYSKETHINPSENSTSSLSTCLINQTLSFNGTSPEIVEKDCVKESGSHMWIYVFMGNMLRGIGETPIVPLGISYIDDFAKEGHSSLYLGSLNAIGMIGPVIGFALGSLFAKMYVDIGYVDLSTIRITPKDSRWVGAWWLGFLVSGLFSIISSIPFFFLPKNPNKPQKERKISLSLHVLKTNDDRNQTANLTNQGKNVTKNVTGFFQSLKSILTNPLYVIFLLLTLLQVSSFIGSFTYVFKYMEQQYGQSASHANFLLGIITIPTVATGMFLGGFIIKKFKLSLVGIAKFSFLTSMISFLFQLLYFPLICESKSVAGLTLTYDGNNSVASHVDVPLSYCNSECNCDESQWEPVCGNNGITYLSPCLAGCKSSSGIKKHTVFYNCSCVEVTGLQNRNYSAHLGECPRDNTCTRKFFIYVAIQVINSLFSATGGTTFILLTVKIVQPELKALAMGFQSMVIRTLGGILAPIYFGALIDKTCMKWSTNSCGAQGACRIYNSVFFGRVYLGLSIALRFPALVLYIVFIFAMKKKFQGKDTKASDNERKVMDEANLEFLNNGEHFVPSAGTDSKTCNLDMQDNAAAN", "test": "Substrate properties towards OATP1B3", "assay_type": "in vitro ADME"}, "[2]": {"settings": "cited from earlier work"}, "[3]": {"settings": "ref data on file, cited from earlier work"}, "[4]": {"test": "Phase I DDI study with sacubitril/valsartan", "assay_type": "in vivo, human", "settings": "administered with sacubitril/valsartan"}, "[5]": {"settings": "cited from earlier work", "remark": "listed apart in the source"}, "[6]": {"target": "T2, organic cation transporter 2 (Homo sapiens, UniProt O15244)", "T2 sequence (O15244 1-555)": "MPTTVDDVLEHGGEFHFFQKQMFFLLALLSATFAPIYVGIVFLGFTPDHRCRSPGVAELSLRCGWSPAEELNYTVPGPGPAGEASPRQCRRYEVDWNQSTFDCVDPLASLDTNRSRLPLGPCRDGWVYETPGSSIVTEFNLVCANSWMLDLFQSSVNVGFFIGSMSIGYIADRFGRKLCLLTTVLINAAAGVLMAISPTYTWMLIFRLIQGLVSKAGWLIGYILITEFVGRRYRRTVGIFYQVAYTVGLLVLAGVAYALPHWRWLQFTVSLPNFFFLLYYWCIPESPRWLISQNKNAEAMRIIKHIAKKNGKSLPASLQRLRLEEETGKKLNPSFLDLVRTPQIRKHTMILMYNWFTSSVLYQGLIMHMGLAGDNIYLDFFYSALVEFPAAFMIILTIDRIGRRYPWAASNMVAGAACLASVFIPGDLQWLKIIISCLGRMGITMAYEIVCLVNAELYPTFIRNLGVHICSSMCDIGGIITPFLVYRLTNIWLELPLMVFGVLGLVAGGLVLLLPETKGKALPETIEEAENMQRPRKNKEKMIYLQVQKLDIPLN", "test": "Inhibitory potency towards OCT2", "assay_type": "in vitro ADME"}, "[7]": {"test": "Phase I DDI study with mefenamic acid", "assay_type": "in vivo, human"}, "Human mass balance study": {"test": "Human mass balance study", "assay_type": "in vivo", "settings": "14C-labeled vericiguat 5 mg oral", "in_short": "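Open-label, non-randomized, non-placebo-controlled study in six healthy male volunteers. Single oral solution of 5 mg [14C]-labelled test compound given fasting. Urine and feces collected up to 336 h and total radioactivity measured as % of dose, summarized descriptively as mean (range). Plasma components expressed as share of total radioactivity AUC.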"}, "[8]": {"settings": "cited from earlier work", "remark": "listed apart in the source"}, "[9]": {"target": "T3, organic cation transporter 1 (Homo sapiens, UniProt O15245)", "T3 sequence (O15245 1-554)": "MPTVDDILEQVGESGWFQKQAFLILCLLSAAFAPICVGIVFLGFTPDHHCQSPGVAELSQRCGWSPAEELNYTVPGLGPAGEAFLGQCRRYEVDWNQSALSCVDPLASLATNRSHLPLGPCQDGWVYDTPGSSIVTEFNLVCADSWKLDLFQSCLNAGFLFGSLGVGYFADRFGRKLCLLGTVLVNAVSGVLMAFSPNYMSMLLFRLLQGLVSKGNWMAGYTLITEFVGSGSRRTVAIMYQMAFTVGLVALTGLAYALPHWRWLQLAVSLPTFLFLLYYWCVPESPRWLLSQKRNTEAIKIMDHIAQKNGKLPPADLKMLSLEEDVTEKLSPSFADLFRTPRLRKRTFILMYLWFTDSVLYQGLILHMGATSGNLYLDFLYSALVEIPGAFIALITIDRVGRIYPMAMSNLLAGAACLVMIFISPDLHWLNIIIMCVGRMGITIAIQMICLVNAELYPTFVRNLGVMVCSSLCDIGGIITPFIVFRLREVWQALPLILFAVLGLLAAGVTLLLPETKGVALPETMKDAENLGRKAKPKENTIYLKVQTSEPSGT", "test": "Substrate properties towards OCT1", "assay_type": "in vitro ADME"}, "[10]": {"test": "Phase I DDI study with rifampicin", "assay_type": "in vivo, human", "in_short": "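Non-randomized, non-blinded, fixed-sequence study in healthy men. Test compound 10 mg single oral dose, fed, alone and then with rifampicin 600 mg QD orally for 9 days (pre- and co-treatment).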"}, "[11]": {"settings": "with sildenafil 100 mg vs without, vericiguat 10 mg QD, fed"}, "[12]": {"settings": "following a 10-mg dose once daily"}, "[13]": {"settings": "with mefenamic acid vs vericiguat 2.5 mg SD alone, fed"}, "[14]": {"settings": "% of dose, listed as vericiguat"}, "[15]": {"settings": "with rifampicin 600 mg QD vs vericiguat 10 mg SD alone, fed"}},
  "note": "Where two headings read alike, the source gives them in different places. Marks after values point to notes of the source that are not given here.",
  "data": [
    {"smiles": "COC(=O)Nc1c(N)nc(-c2nn(Cc3ccccc3F)c3ncc(F)cc23)nc1N", "note": "[Vericiguat]", "values": [
      {"measurement": "Decrease in vericiguat exposure (differences in PK parameters)", "setting": "[1]; co-administration with sildenafil 50 mg", "result": "less than 9%"},
      {"measurement": "AUC0–24,md of vericiguat, point estimate of treatment ratio", "setting": "[1]; [11]", "result": 0.993},
      {"measurement": "Cmax,md of vericiguat, point estimate of treatment ratio", "setting": "[1]; [11]", "result": 0.970},
      {"measurement": "Substrate of OATP1B3", "setting": "OATP1B3", "result": "not a substrate"},
      {"measurement": "Clearance", "setting": "[2]; healthy volunteers", "result": 1.6, "unit": "L/h"},
      {"measurement": "Clearance", "setting": "[2]; patients with HFrEF", "result": 1.3, "unit": "L/h"},
      {"measurement": "Variability in steady-state AUC", "setting": "[2]; population PK model, patients with HFrEF", "result": "about 30%"},
      {"measurement": "Projected unbound inlet Cmax", "setting": "[3]; [12]", "result": 0.03, "unit": "µM"},
      {"measurement": "Unbound Cmax", "setting": "[3]; [12]", "result": "approximately 0.02 µM"},
      {"measurement": "Unbound Cmax", "setting": "[3]; multiple-dose oral 10 mg once daily in patients with HFrEF", "result": "approximately 0.02 µM"},
      {"measurement": "Cmax", "setting": "[3]; read-out: Total Cmax, following a 10-mg dose once daily", "result": "~0.8", "unit": "µM"},
      {"measurement": "Decrease in AUC0–24 of vericiguat", "setting": "[4]", "result": "about 7%"},
      {"measurement": "Decrease in Cmax of vericiguat", "setting": "[4]", "result": "~9", "unit": "%"},
      {"measurement": "Increase in AUC after administration with food compared to without", "setting": "[5]; vericiguat alone", "result": "approximately 44%"},
      {"measurement": "Increase in Cmax after administration with food compared to without", "setting": "[5]; vericiguat alone", "result": "~41", "unit": "%"},
      {"measurement": "Geometric coefficient of variation in AUC", "setting": "[5]; with food", "result": 19, "unit": "%"},
      {"measurement": "Oral bioavailability", "setting": "[5]; with food", "result": 93, "unit": "%"},
      {"measurement": "Geometric coefficient of variation in AUC", "setting": "[5]; without food", "result": 41, "unit": "%"},
      {"measurement": "IC50", "setting": "[6]", "result": "> 5", "unit": "µM"},
      {"measurement": "Increase in AUC of vericiguat", "setting": "[7]; inhibition of UGT1A9 by mefenamic acid", "result": 20, "unit": "%"},
      {"measurement": "AUC of vericiguat, point estimate of treatment ratio", "setting": "[7]; [13]", "result": 1.197},
      {"measurement": "Cmax of vericiguat, point estimate of treatment ratio", "setting": "[7]; [13]", "result": 0.967},
      {"measurement": "Share of total radioactivity AUC in human plasma", "setting": "Human mass balance study", "result": 27, "unit": "%"},
      {"measurement": "Excretion in feces (range)", "setting": "Human mass balance study; % of dose", "result": "42.6 (38.3–46.5) %"},
      {"measurement": "Excretion in urine (range)", "setting": "Human mass balance study; % of dose", "result": "9.0 (6.1–16.1) %"},
      {"measurement": "Total excretion of analyte (urine plus feces) (range)", "setting": "Human mass balance study; % of dose", "result": "51.6 (46.0–62.6) %"},
      {"measurement": "Excretion in feces (range)", "setting": "Human mass balance study; [14]", "result": 43, "unit": "%"},
      {"measurement": "Excretion in urine (range)", "setting": "Human mass balance study; [14]", "result": 9.0, "unit": "%"},
      {"measurement": "Radioactivity excreted via feces", "setting": "Human mass balance study; % of dose, mean (range)", "result": "45.2 (40.1–49.9) %"},
      {"measurement": "Radioactivity excreted via urine", "setting": "Human mass balance study; % of dose, mean (range)", "result": "53.1^b (49.9–56.1) %"},
      {"measurement": "Permeability", "setting": "[8]", "result": "highly permeable"},
      {"measurement": "Solubility", "setting": "[8]", "result": "low-soluble"},
      {"measurement": "Substrate of organic cation transporter 1", "setting": "[9]", "result": "not a substrate"},
      {"measurement": "Decrease in Cmax of vericiguat", "setting": "[10]; pre- and co-treatment with rifampicin", "result": 9, "unit": "%"},
      {"measurement": "Decrease in AUC of vericiguat", "setting": "[10]; pre- and co-treatment with rifampicin 600 mg once daily", "result": 29, "unit": "%"},
      {"measurement": "AUC of vericiguat, point estimate of treatment ratio", "setting": "[10]; [15]", "result": 0.713},
      {"measurement": "Cmax of vericiguat, point estimate of treatment ratio", "setting": "[10]; [15]", "result": 0.914}
    ]}
  ]
}
